Compounds with a hit are over-represented: about 6.3% of the library has one in this group of screens.
PostGolgi yeast: phenotypic screen on post-Golgi transport, primary screen; inhibition, % at 10 µM; post-Golgi transport phenotypic cell assay; actives 0.9% (n = 98,000);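 further: yeast cells grown in 1536-well plates; yeast grown about 18 h at 30C before absorbance read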
Ecoli WT expand: growth inhibitors of wild-type E. coli, primary screen, strain BW25113, expanded library, OD600; OD600 absorbance; growth inhibition, % at 100 µM; actives 0.15% (n = 98,000);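 active means growth inhibition above about 50% at one test dose, limit read from the data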;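 further: growth measured after 20 h incubation at 37 °C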
tolC growth inh: growth inhibitors of E. coli tolC mutant, primary screen, strain BW25113 ΔtolC::kan, 384-well; OD615; growth inhibition, % at 10 µM (by protocol); actives 2.2% (n = 65,000); AID 573, 2007;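 active means growth inhibition at or above a cutoff equal to the mean over every tested compound plus 3 SD, cut at about 60% in these data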;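 further: growth measured after 20 h incubation at 37 °C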
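Test system – E. coli BW25113 ΔtolC::kan, tolC deletion mutant strain · Detection – OD at 615 nm · Buffer or medium – LB with kanamycin 50 µg/mL · Times – 20 h compound exposure of bacteria at 37 °C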
PostGolgi ctrl: growth inhibition of yeast control strain, primary screen, counter-screen for post-Golgi transport modulator project; efflux-deficient yeast background strain, growth absorbance A615, 16 h; inhibition, % at 10 µM; actives 5% (n = 98,000); AID 738, 2007
Each line names hits and unclear results; the compound was inactive in the other large screens. Unless noted, no stated cut-off is given here; in the data, active means inhibition above about 30%; inactive means the rest.

CC1CCN(C(=O)CSc2ccc(-c3ccc(F)cc3)nn2)CC1	none
CCOc1ccc(S(=O)(=O)Nc2ccccc2C(=O)Nc2ccccc2N2CCOCC2)cc1	PostGolgi ctrl 34
CS(=O)(=O)N(CC(=O)O)c1ccc(Oc2ccccc2)cc1	PostGolgi ctrl 36
C=CCn1c(C)cc(C(=O)CSc2nc3ccccc3o2)c1C	PostGolgi ctrl 52
Clc1ccc2[nH]c3c(NCCN4CCOCC4)ncnc3c2c1	PostGolgi ctrl 30
Cc1ccc(S(=O)(=O)CCC(=O)c2ccc(O)cc2O)cc1	Ecoli WT expand 50
C=CCNCCCCOc1ccc(OCC)cc1	none (no result: tolC growth inh)
Cc1ccccc1Cn1cc(/C=N/n2cnnc2)c2ccccc21	none
Cc1nnc(SCCn2c(N3CCC(Cc4ccccc4)CC3)nc3c2c(=O)[nH]c(=O)n3C)s1	none (no result: PostGolgi yeast, Ecoli WT expand, PostGolgi ctrl)
O=C(CSc1nnc(C23CC4CC(CC(C4)C2)C3)o1)Nc1ccc(N2CCOCC2)c(Cl)c1	none
Cc1ccc(S(=O)(=O)NC(CC(C)C)C(=O)NCc2ccco2)cc1 (stereo unspecified)	none (no result: tolC growth inh)
O=C(CN(C1CC1)S(=O)(=O)c1ccc(S(=O)(=O)NC2CCCCC2)cc1)Nc1ccccc1	tolC growth inh 82.9
BrC(=C\c1ccccc1)/C=N/N1CCN(c2ccccn2)CC1	PostGolgi ctrl 38 (no result: tolC growth inh)
Cn1c(=O)c2c(nc(SCC(=O)OCc3ccccc3)n2C)n(C)c1=O	PostGolgi ctrl 34
O=C(OC1CCCCC1)c1ccc(NC(=O)c2ccco2)cc1	tolC growth inh 96
CCCCN(CCCC)C(=O)c1nsnc1-c1ccccc1O	none (no result: tolC growth inh)
CCOC(=O)N1CCN(C(=O)CSCc2ccc(Cl)cc2)CC1	PostGolgi ctrl 35.9 (no result: tolC growth inh)
CCOc1nc(CC)nc(NC(=O)NS(=O)(=O)c2ccccc2Cl)n1	none
CC(C)C(CCN1C(=O)CCC1=O)C1CCOC(C)(C)C1 (stereo unspecified)	none (no result: tolC growth inh)
Cc1ccccc1C(=O)O/N=C/c1c(N2CCOCC2)n(C)c2ccccc12	PostGolgi yeast 54, PostGolgi ctrl 40 (no result: tolC growth inh)
CC(CCCC(C)(C)O)NCCO (stereo unspecified)	none (no result: PostGolgi yeast, Ecoli WT expand, PostGolgi ctrl)
CC(=O)n1cc(C(C[N+](=O)[O-])SCCN)c2ccccc21 (stereo unspecified)	none (no result: tolC growth inh)
COc1ccc(NC(=O)Nc2cc(C)ccc2OC)cc1	none
Cc1cccc(N2CCN(C(=O)Cn3sc4nc(C)cc(C)c4c3=O)CC2C)c1 (stereo unspecified)	none
Cc1c(C(=O)Nc2ccc(Cl)cn2)oc2ccccc12	PostGolgi ctrl 30.5
COc1ccc(-c2onc3ccc(Cl)cc23)cc1OC	none (no result: PostGolgi yeast, Ecoli WT expand, PostGolgi ctrl)
c1ccc(Oc2nc(Oc3ccccc3)nc(N3CCOCC3)n2)cc1	PostGolgi ctrl 31
CC(C)C1Cc2c(sc3c2c(=O)n(Cc2ccccc2)c2nncn32)CO1 (stereo unspecified)	PostGolgi ctrl 43
CC1=C(C#N)c2nc(N)c(C#N)c(C)c2/C1=C\c1ccc(C)cc1	PostGolgi yeast 104, PostGolgi ctrl 100 (no result: tolC growth inh)
O=C(Nc1c(C(=O)N2CCOCC2)cnn1-c1ccccc1)c1ccco1	none
Cc1ccc(-n2nnnc2SCC(=O)N2CC(=O)Nc3ccccc32)cc1	none (no result: tolC growth inh)
Cc1cccc2cc(C(c3nnnn3CC3CCCO3)N3CCc4ccccc4C3)c(=O)[nH]c12 (stereo unspecified)	tolC growth inh 69.4
O=c1c(-c2nc3ccccc3s2)cccn1Cc1ccc(Cl)c(Cl)c1	PostGolgi ctrl 36 (no result: tolC growth inh)
Cc1ccccc1NS(=O)(=O)c1cc(C(=O)NCCC2=CCCCC2)ccc1Cl	none (no result: tolC growth inh)
CCOc1ccc(N(CC(=O)Nc2cccc(OC)c2)S(=O)(=O)c2c(C)noc2C)cc1	tolC growth inh 70
CCN(C(=O)c1cc2cc3ccc(C)cc3nc2o1)c1ccc(OC)cc1	tolC growth inh 72.1
O=C1CCCN1c1ccc(S(=O)(=O)Oc2ccc(Cl)cc2)cc1[N+](=O)[O-]	none (no result: tolC growth inh)
Cc1nnc(SCC(=O)c2cc(C)n(C3CC3)c2C)s1	none (no result: tolC growth inh)
CCOC(=O)N1CCN(S(=O)(=O)c2ccc(Br)s2)CC1	none
Cc1nnc(-c2cnn(C)c2N)n1Cc1cccc(Cl)c1	none (no result: tolC growth inh)
COc1cccc(NC(=O)c2nc3ncccn3n2)c1	none
Cc1cc(-c2ccccc2)n(-c2ccc(C(=O)N3CCN(c4ncccn4)CC3)cc2)n1	PostGolgi ctrl 61
COC(=O)c1ccccc1S(=O)(=O)N(CCCO)Cc1cc2c(C)ccc(C)c2[nH]c1=O	PostGolgi ctrl 36
O=C(Cc1ccccc1)Nc1nc(-c2cccs2)cs1	none
CC(C)(C)n1nnnc1C(c1cccs1)N1CCN(c2ccccc2)CC1 (stereo unspecified)	PostGolgi ctrl 36 (no result: tolC growth inh)
CCCCNC(=O)COC(=O)c1ccc(Cl)c(S(=O)(=O)N2CCCC2)c1	none (no result: tolC growth inh)
Cc1ccc(C(C(=O)NC2CCCCC2)N2CCN(C(=O)c3ccco3)CC2)cc1 (stereo unspecified)	none (no result: tolC growth inh)
CCC(C)NCCOCCOc1ccc(C)cc1Br (stereo unspecified)	PostGolgi ctrl 37 (no result: tolC growth inh)
Cc1c2c(nc3c(C(=O)NC4CCCCC4C)cnn13)CCCC2 (stereo unspecified)	PostGolgi ctrl 56
CC(=O)NC(CCS(C)(=O)=O)C(=O)Nc1ccccc1Cl (stereo unspecified)	none
COc1ccc(-c2nnc(NC(=O)c3ccc(S(=O)(=O)N4COCC4(C)C)cc3)o2)cc1	tolC growth inh 100
CC(=O)NC(CCS(C)(=O)=O)C(=O)Nc1cc(Cl)ccc1Cl (stereo unspecified)	PostGolgi ctrl 32
Cc1n[nH]c(C)c1S(=O)(=O)Nc1ccc2c(c1)OCCO2	none
CCOc1ccccc1N1CCN(C(=O)c2cc3c(s2)CCC3)CC1	PostGolgi ctrl 40.4
Cc1ccc(NC(=O)c2ccccc2)s1	Ecoli WT expand 77
O=C1CC(N2CCN(c3nc4ccccc4s3)CC2)C(=O)N1Cc1cccs1 (stereo unspecified)	PostGolgi yeast 93, PostGolgi ctrl 102
CNc1nc(NC)nc(-n2c(C(F)(F)F)nc3ccccc32)n1	none
COc1cccc(C2NC(=O)NC(O)(C(F)(F)F)C2C(=O)c2cccnc2)c1OC (stereo unspecified)	none
C=CCn1c(C)cc(C(=O)CSc2nnc(Cc3ccccc3)o2)c1C	PostGolgi yeast 82, PostGolgi ctrl 96
COc1ccc(C(=O)Cn2nnc(-c3ccccc3NC(=O)c3ccco3)n2)cc1	none
Fc1ccc2[nH]c3c(NCCN4CCOCC4)ncnc3c2c1	none (no result: tolC growth inh)
O=c1ccc(NS(=O)(=O)c2ccccc2)cn1Cc1ccc(Cl)c(Cl)c1	none (no result: tolC growth inh)
CCOC(=O)n1c(=O)n(Cc2ccc(Cl)c(Cl)c2)c2ccccc21	PostGolgi ctrl 65.7 (no result: tolC growth inh)
O=S(=O)(c1cc(-c2nc3ccccc3s2)ccc1Cl)N1CCOCC1	none (no result: tolC growth inh)
CN(C)/C=C/C(=O)c1cccc(Cl)c1	PostGolgi ctrl 45.2 (no result: tolC growth inh)
COc1ccc(-n2c(Cc3cccn3C)nnc2SCC(=O)Nc2ccc(C)c(Cl)c2)cc1	tolC growth inh 75
O=C(Nc1ccc2snnc2c1)Nc1cccc2ccccc12	PostGolgi ctrl 49 (no result: tolC growth inh)
CCOc1ccc(NS(=O)(=O)c2cc(OC)ccc2OC)cc1	none (no result: tolC growth inh)
CCOC(=O)C1CCCN(c2c(NCCN(CC)c3ccccc3)c(=O)c2=O)C1 (stereo unspecified)	none (no result: tolC growth inh)
O=C(Nc1ccc(S(=O)(=O)N2CCCc3ccccc32)cc1)C1CCCO1 (stereo unspecified)	tolC growth inh 68
OC(COc1ccc2ccccc2c1)CN1CCN(c2ccc(F)cc2)CC1 (stereo unspecified)	none
O=C(c1cccs1)N(Cc1nc2sc3c(c2c(=O)[nH]1)CCCC3)C1CCCC1	tolC growth inh 89.5
Cc1onc(-c2c(F)cccc2Cl)c1C(=O)Nc1nnc(-c2ccccc2)s1	none (no result: tolC growth inh)

From PubChem
